Source: PubChem
UPR CHOP act = activators of apoptotic arm of unfolded protein response (CHOP). CHO-CHOP luciferase reporter, UPR activation, luminescence; percent of tunicamycin response over DMSO baseline. activation, % at 10 µM. 0.34% of 330,000 active. AID 449763;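 active means at 10 µM dose, activation of 40% or more, normalized to positive control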
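Assay system: CHO cells with stable CHOP pathway luciferase reporter; Buffer or medium: F12 plus 10% serum; Times: 16-18 h cell attachment, then 6 h compound exposure, 37 °C; Signal: luciferase luminescence; Read-out basis: percent activation relative to tunicamycin control; Control set: tunicamycin high control, DMSO low control.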
CSC inhib = blocks cancer stem cells; 1.1% of 300,000 active; inhibition, % at 7.5 µM; cancer stem cell-like cells viability, luminescence; in the data active means inhibition above about 75%; inconclusive means no clear call, values can overlap the other calls; tested in HMLE shEcad cells
T cruzi inh = T. cruzi replication inhibition | T. cruzi beta-gal in NIH3T3, luminescence, 90 h | inhibition, % (concentration not given with the values) | 1.4% of 300,000 active;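 active means mean inhibition across valid replicates above about 55%, limit read from the data; inconclusive means mean below that limit but half or more replicates reach it; inactive means mean below it, under half of replicates reach it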;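 further: signal also drops with host cell toxicity which is not excluded here; higher percent means less beta-gal luminescence so fewer parasites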
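assay system = mouse NIH/3T3 fibroblasts infected with β-gal-expressing T. cruzi Tulahuen C4 | input = 5,000 NIH/3T3 host cells per well | buffer or medium = DMEM plus 2% FBS | timing = 3 h host attachment, then at least 90 h co-culture | measured by = GalScreen luminescence, 60 min | evaluation = luminescence reflecting intracellular parasite burden, expressed as percent inhibition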
XBP1 UPR activ = adaptive UPR (XBP1) activation. CHO-XBP1 luciferase reporter, IRE1-XBP1 UPR activation, luminescence; percent of tunicamycin response, DMSO as zero. activation, % at 20 µM. 0.33% of 330,000 active;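 active means versus positive control, 20 µM dose yields 30% or more activation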
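Signal: luciferase luminescence; Assay system: CHO-XBP1 luciferase reporter cells; Amount: one thousand reporter cells per well; Dosing: 20 µM single concentration, DMSO 1%; Benchmarks: high control tunicamycin 10 µg/mL final, low control DMSO vehicle only; Schedule: 6 h compound exposure at 37 °C, 5% CO2; Evaluation: percent activation relative to tunicamycin reference.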
Mdm2 MdmX PPI = human Mdm2/MdmX binding inhibition; O15151+Q00987; SaOS-2 split-luciferase Mdm2/MdmX complementation, luminescence; inhibition, % at 8 µM; 3% of 330,000 active;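 active means inhibition of at least 50% at 8 µM in the primary screen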
Beta apoptosis = blocks beta cell apoptosis. INS-1E cytokine-induced death, ATP luminescence, 48 h; percent of positive-control rescue, neutral wells zero. protection from apoptosis, % (no concentration beside the values). 0.8% of 300,000 active;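 active means Every replicate reaches about 75%, or at least half do and their mean reaches it too, limit read from the data; inconclusive means At least half of replicates reach the limit but their mean does not; inactive means Under half of replicates reach the limit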;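 further: higher means more ATP so stronger rescue from cytokine killing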
Mdm2 MdmX conf = human Mdm2/MdmX binding inhibition, confirmed; shares compounds with Mdm2 MdmX PPI; luminescent assay; inhibition, % at 8 µM; 55% of 10,000 active; in the data active means inhibition above about 40%
Full FLuc ctr = counter-screen for Mdm2/MdmX inhibitors: full-length luciferase; shares compounds with Mdm2 MdmX PPI; SaOS-2 full-length luciferase counterscreen, luminescence; inhibition, % at 8 µM; 77% of 6,200 active;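 active means mean inhibition at 8 µM reaching about 37%, which flags the compound as non-specific, limit read from the data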;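 further: p53-null SaOS-2 cells with luciferase driven by a doxycycline-inducible promoter; compound on cells about two nights before reading with doxycycline added after day one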
Large screens that a line does not name were inactive (follow-up assays come after a bar, where shown). Shown are actives, neighbours in structure and some others; about 5% of the full set was active somewhere.

CC(C)N(C(=O)[C@H]1C[C@H](CC(=O)NCc2ccco2)C(=O)N2CCc3c([nH]c4ccc(Cl)cc34)[C@]12C)C(C)C	Mdm2 MdmX PPI 52 (no result: CSC inhib, T cruzi inh, Beta apoptosis) | Mdm2 MdmX conf inactive
CCOc1ccc(NC(=O)/C(C=Nc2ccccc2)=C(\C)O)cc1	none
Cc1ccc(OCc2ccc(C(=O)N3CCOCC3)cc2)cc1C	none
O=c1oc2ccccc2c2c1C(c1ccc(Cl)cc1)Nc1ccc3ccccc3c1-2 (stereo not drawn)	none
Cc1ccccc1[C@@]1(C)ON(c2ccccc2C(F)(F)F)C1=O	Mdm2 MdmX PPI 80.6 (no result: T cruzi inh) | Mdm2 MdmX conf inactive
COc1ccc2c(c1)C(C)=CC(C)(C)N2S(=O)(=O)c1ccc(C)cc1	Mdm2 MdmX PPI 63 | Mdm2 MdmX conf 67 | Full FLuc ctr 96
CN(Cc1ccccc1)S(=O)(=O)c1cccc(C(=O)O)c1	none
Cc1ccc(C(C)C)c(OC/C(O)=C(\C#N)c2nc3ccccc3[nH]2)c1	Mdm2 MdmX PPI 59 | Mdm2 MdmX conf inactive
O=C(c1ccc(Cl)c(Cl)c1)N1CCC(=O)N(C(COCc2cccc(Cl)c2)Cc2ccccc2)CC1 (stereo not drawn)	Mdm2 MdmX PPI 54 | Mdm2 MdmX conf inactive
CC(C)NCC(O)Cn1c2c(c3ccccc31)CCc1c-2cnn1-c1ccccc1 (stereo not drawn)	Mdm2 MdmX PPI 98, Beta apoptosis 113 | Mdm2 MdmX conf 74 | Full FLuc ctr inactive
Cc1cc(NC(=O)CSc2nc3ccccc3c(=O)n2Cc2ccccc2)no1	none
COc1ccc2nc(C)cc(NCCN3CCOCC3)c2c1	none
Cc1sc2ncnc(NCc3cccs3)c2c1C	Mdm2 MdmX PPI 51.8, Beta apoptosis 101.0 | Mdm2 MdmX conf inactive
O=C(CNC(=O)c1ccc(Cl)cc1Cl)OCC(=O)N1CCCC1=O	none
CC(C)Oc1ccc(C(=O)Nc2c3c(nn2C(C)(C)C)CS(=O)(=O)C3)cc1	none
Cn1cc(Br)c(-c2cccc(NC(=O)CCCC(=O)O)c2)n1	none
CCC(CC)NC(=O)COC(=O)c1ccc(NS(=O)(=O)c2ccc3c(c2)OCCO3)cc1	none
CCc1cccc(CC)c1NC(=S)NCCc1c(C)[nH]c2ccccc12	Mdm2 MdmX PPI 51 | Mdm2 MdmX conf inactive
O=C1c2ccc3c4c(ccc(c24)C(=O)N1c1cccc(O)c1)C(=O)N(c1cccc(O)c1)C3=O	Mdm2 MdmX PPI 65, Beta apoptosis 118 | Mdm2 MdmX conf 47 | Full FLuc ctr inactive
CCOc1cccc2sc(N(CCN(C)C)C(=O)c3cc4ccccc4cc3OC)nc12	Mdm2 MdmX PPI 68.8 | Mdm2 MdmX conf inactive
O=C(Nc1ccc2c(c1)CCC2)c1cc(S(=O)(=O)N2CCN(c3ccccc3)CC2)ccc1Cl	none
O=C(c1cnn2c(C(F)(F)F)cc(-c3ccc4c(c3)OCO4)nc12)N1CCCCC1	none
CN1CCN(CC(=O)Nc2nc3c(s2)CCCC3)CC1	none
Cc1ccccc1S(=O)(=O)NC1OC(=O)C(Oc2ccccc2)=C1Br (stereo not drawn)	none (no result: CSC inhib)
NC(N)=N/N=C/c1ccc(Br)cc1	T cruzi inh 66.6, Mdm2 MdmX PPI 53.7 | Mdm2 MdmX conf 57.9 | Full FLuc ctr 57.4
CN(Cc1ccccc1)S(=O)(=O)c1ccc2[nH]cc(C(=O)NCC3CCCO3)c(=O)c2c1 (stereo not drawn)	none (no result: T cruzi inh, Beta apoptosis)
Cc1ccc(S(=O)(=O)c2cc3c(=O)n4ccccc4nc3n(C)c2=N)cc1C	Mdm2 MdmX PPI 86 | Mdm2 MdmX conf inactive
CCOC(=O)CC(=O)NC1(Cc2ccc(O)cc2)CCCCC1	none
COc1ccc(NC(=O)CN2CCC(C(=O)c3ccc(F)cc3)CC2)c(OC)c1	none
COc1cc(OC)cc(C(=O)/C=C2\Sc3ccccc3N2C)c1	none
CC(C)C[C@H](CO)Nc1nc(Nc2cccc(Cl)c2)c2ncn(C(C)C)c2n1	Mdm2 MdmX PPI 75 | Mdm2 MdmX conf 65 | Full FLuc ctr 58
COc1cc2ccccc2cc1C(=O)Nc1sc2c(c1C(N)=O)CCN(C(C)C)C2	CSC inhib 95, Mdm2 MdmX PPI 100, Beta apoptosis 112 | Mdm2 MdmX conf 42 | Full FLuc ctr 48
COc1cc(C=O)ccc1OCC(=O)Nc1ccc2c(c1)OCO2	none
O=C(NCCc1ccncc1)Nc1cccc(Cl)c1	none
Cc1cc(O)c(C)c(O)c1/C=N/NC(=O)c1cccnc1	Mdm2 MdmX PPI 57.4 (no result: Beta apoptosis) | Mdm2 MdmX conf 45.4 | Full FLuc ctr 68.8
N#C/C(=C\C=C\c1ccccc1[N+](=O)[O-])C(=O)NCc1ccccc1	Mdm2 MdmX PPI 96.9 | Mdm2 MdmX conf 66.5 | Full FLuc ctr inactive
Cc1ccc(N2C(=O)c3cccc4c([N+](=O)[O-])ccc(c34)C2=O)c2cccnc12	Mdm2 MdmX PPI 92 | Mdm2 MdmX conf 60 | Full FLuc ctr 60
Cc1ccccc1Cn1cc(NC(=O)c2cc(-c3cccs3)on2)cn1	Mdm2 MdmX PPI 58 | Mdm2 MdmX conf inactive
O=C(O)CCn1c(-c2ccccn2)nc2ccccc21	none (no result: Beta apoptosis)
CC(C)N1CCc2c(sc(NC(=O)CN3C(=O)c4ccccc4C3=O)c2C(N)=O)C1	none
Cn1c(C(=O)OC(C(=O)NC2CCCCC2)c2cccnc2)cc2sccc21 (stereo not drawn)	none
Cc1nnc(N2C(=O)c3cccc4c([N+](=O)[O-])ccc(c34)C2=O)s1	Mdm2 MdmX PPI 61 | Mdm2 MdmX conf inactive
Cc1ccc(NC(=O)CN(C)C(=O)COC(=O)COc2ccc(C#N)cc2)cc1	none
CC(C)(C)OC(=O)NCc1ccc(CNC(=O)c2nc[nH]c2C(=O)NCc2ccc(CNC(=O)OC(C)(C)C)cc2)cc1	none (no result: CSC inhib, T cruzi inh)
CCOC(CCn1c(SCC(=O)NC2CCCC2)nc2ccccc2c1=O)OCC	none
COc1cc(-c2nc3ccc4ccccc4c3c3c2CCC3)cc(OC)c1OC	Mdm2 MdmX PPI 62 | Mdm2 MdmX conf 57 | Full FLuc ctr 57
CC(=O)c1cccc(NC(=O)Nc2cccnc2)c1	Mdm2 MdmX PPI 54 | Mdm2 MdmX conf 50 | Full FLuc ctr inactive
N#Cc1nc(COc2ccccc2)oc1N1CCCCC1	none
C=C(C)COc1ccc(-c2[nH]ncc2-c2ccc(Br)cc2)c(O)c1	Mdm2 MdmX PPI 60 | Mdm2 MdmX conf 62 | Full FLuc ctr 44
O=C(Nc1ccc(NC(=O)c2cccs2)c(Cl)c1)c1ccco1	none
CCC/C(O)=C1\C(=O)CC(C)(C)CC1=Nc1cccc([N+](=O)[O-])c1	none
